# High-throughput results from PubChem BioAssay.
# Hits are enriched below; roughly 0.98% of the tested compounds scored in any of these assays.
# S100A4 MyoIIA: blocks human S100A4 binding to myosin IIA peptide | P26447 | S100A4/TAMRA-MyoIIA peptide fluorescence polarization | inhibition, % at 10.7 µM | 0.14% of 360,000 active | AID 652163;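 active = mean inhibition of at least 70% across replicates, with every replicate also reaching that level; inconclusive = mean inhibition reaches 70% but some replicates fall short; inactive = mean inhibition below 70%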
# Target sequence (P26447 whole entry, looked up): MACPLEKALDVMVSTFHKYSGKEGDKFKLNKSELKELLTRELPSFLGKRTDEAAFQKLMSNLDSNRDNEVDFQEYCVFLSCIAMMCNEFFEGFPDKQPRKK
#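 Test system: S100A4 monomer protein. Medium: HEPES buffer with Ca2+, pH 7.2. Reagent: fluorescent myosin IIA peptide, 5 nM. Compound dosing: single-point compound testing. Timing: 5 min between mix addition and reading. Benchmarks: DMSO neutral and TFP positive wells.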
# Statin myotox sup: protects C2C12 myotubes from simvastatin toxicity; ATP luminescence, 48 h; scaled: DMSO 0, geranylgeraniol control 100; AID 602340; rescue of ATP level, % at 7.49 µM; 0.78% of 330,000 active;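 active = mean ATP rescue above about 67%, or every replicate alone reaching that limit, limit read from the data, passing the limit was not always enough; inconclusive = no clear call, values can overlap the other calls; inactive = mean under the limit and some replicate under it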;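 also: myotubes were challenged with 10 µM simvastatin during compound exposure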
# Rtt109 HAT inh: inhibitors of Candida albicans Rtt109/Vps75 histone acetyltransferase | purified Rtt109/Vps75, ThioGlo CoA-SH fluorescence, 4 h | Q5AAJ8 | inhibition, % at 34.9 µM | AID 540336 | 0.16% of 330,000 active;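 active = inhibition of at least 50% in every replicate; inconclusive = best replicate reaches 50% inhibition but some replicates fall short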
# Target sequence (Q5AAJ8 whole entry, looked up): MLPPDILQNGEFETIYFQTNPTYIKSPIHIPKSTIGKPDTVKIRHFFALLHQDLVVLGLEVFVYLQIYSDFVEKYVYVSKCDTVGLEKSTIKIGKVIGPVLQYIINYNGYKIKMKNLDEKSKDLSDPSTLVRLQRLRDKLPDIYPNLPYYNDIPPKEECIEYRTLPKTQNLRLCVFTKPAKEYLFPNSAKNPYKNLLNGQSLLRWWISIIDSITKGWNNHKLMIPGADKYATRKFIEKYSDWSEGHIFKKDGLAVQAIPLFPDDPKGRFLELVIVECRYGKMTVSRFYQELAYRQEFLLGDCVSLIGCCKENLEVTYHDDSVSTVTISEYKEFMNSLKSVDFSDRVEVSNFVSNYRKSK
# ERAP1 HTS inh: blocks human ERAP1 aminopeptidase activity | Q9NZ08 | recombinant ERAP1, Leu-AMC fluorescence, 60 min | inhibition, % at 10.7 µM | 0.15% of 340,000 active | AID 652197;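 active = mean replicate inhibition of at least 30%, or all replicates individually reaching that 30% level; inactive = mean below 30% and not every replicate reaching it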;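 also: 0% = neutral control wells and 100% = L-leucinethiol positive control wells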
# PGC1a acetyl inh: PGC1a acetylation modulation, inhibitor mode | U2OS PGC1a acetylation, AlphaScreen anti-acetyl-lysine; with virally co-expressed GCN5 acetyltransferase | inhibition, % at 15.6 µM | 0.17% of 350,000 active;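 active = every replicate shows inhibition of at least 40%; inconclusive = mean inhibition at least 40% but some replicate below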;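 also: 0% = neutral control wells and 100% = positive control wells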
# * = called active by the depositor; u = inconclusive; x = no result given.
SMILES,S100A4 MyoIIA,Statin myotox sup,Rtt109 HAT inh,ERAP1 HTS inh,PGC1a acetyl inh
O=C(NC1CC1)C1CCN(C2CCN(Cc3ccccc3C(F)(F)F)CC2)CC1,0.3,82.7*,2.9,2.2,-12.7
CCCCCc1c(O)nc(SCC(=O)NCC2CCCO2)[nH]c1=O (stereo not drawn),x,-4.5,2.8,x,7.0
O=C(CC(F)(F)F)N1C[C@H]2[C@@H](c3ccccc31)[C@@H](CO)N2CC1CCOCC1,-4.8,18.7,x,3.9,8.4
C[C@H](N)c1nnc(SCC(=O)c2ccc(Cl)cc2)o1,x,118.5*,-4.7,x,-0.5
O=C(NCC12CC3CC(CC(C3)C1)C2)c1nn2c(c1Cl)NC(c1ccco1)CC2C(F)(F)F (stereo not drawn),x,137.3*,-0.3,x,1.5
CN(C[C@H]1N[C@@H](CO)[C@@H]1c1ccc(C2=CCCC2)cc1)C(=O)c1ccc(F)cc1,-6.4,-451.8,x,1.9,78.8*
C[C@@H]1CN([C@H](C)CO)C(=O)Cc2cc(NC(=O)CCCCCC(=O)Nc3ccccc3N)ccc2O[C@H]1CN(C)Cc1ccc(Oc2ccccc2)cc1,-0.4,104.1*,x,2.4,-1.4
COCCN(C(=O)COC(=O)CNC(=O)c1cccs1)c1c(N)n(Cc2ccccc2)c(=O)[nH]c1=O,-2.3,x,-0.5,35.3*,x
CCC(C)(NC(=O)CNC(C)=O)C(=O)NC1CCCCC1 (stereo not drawn),x,111.7*,0.0,x,1.2
C[C@H]1CN([C@@H](C)CO)S(=O)(=O)c2ccc(C#CC3CC3)cc2O[C@@H]1CN(C)C(=O)Nc1cc(F)ccc1F,x,-14.1,x,x,-0.7
COC(=O)[C@@H]1[C@@H](CO)[C@@H]2Cn3c(ccc(-c4ccccc4)c3=O)[C@@H]2N1C(=O)CC1CC1,75.5*,-50.6,x,8.3,x
O=C(Nc1ccccc1)N1CCCCN2[C@H](C1)[C@@H](c1ccc(Br)cc1)[C@@H]2CO,4.6,8.1,x,-3.1,-3.8
CCOCCN1CCN(c2c(CC)c(C)nc3cc(-c4cc(OC)cc(OC)c4)nn23)CC1,x,98.9*,6.0,x,2.8
C[C@@H]1CN([C@@H](C)CO)S(=O)(=O)c2ccc(C#CC3CC3)cc2O[C@H]1CN(C)C(=O)c1ccncc1,51.2,2.2,x,0.3,0.6
Cc1nc2[nH]c(=O)c3c(n2n1)NC1=C(C(=O)CC(C)(C)C1)C3c1ccccc1 (stereo not drawn),x,-7.2,-116.9,x,83.6*
CCOc1ccccc1Nc1ncnc2ccccc12,x,85.9*,-0.6,x,5.1
CC1CC(C)CN(C(=O)Cn2c(=O)n(CCCCC(=O)NC3CCCC3)c(=O)c3ccccc32)C1 (stereo not drawn),x,x,-3.3,x,-2.5
C[C@@]12C(C[C@H](O)[C@@]34C[C@@H](CCC13)[C@@H](CO)C4=O)[C@](C)(C(=O)O)CC[C@@H]2O (stereo partly drawn),0.0,0.4,x,x,-7.1
CNC(=O)C1=C(C)NC(=S)NC1c1cccs1 (stereo not drawn),-2.1,-13.7,-0.4,-2.4,x
Cc1ccc(Nc2cc(=O)[nH]c(=O)[nH]2)c(C)c1,x,120.9*,-5.5,x,5.3
O=C(O)c1ccc(N=Nc2c(O)[nH]c3ccccc23)cc1,-0.3,x,5.9,1.1,48.9*
CC1(C)CC(=O)C(C=NCCN2CCN(C(=S)Nc3ccc(F)cc3)CC2)=C(O)C1,x,65.1*,-2.3,x,-0.4
CCCN(CCC)C(=O)Cn1c(=O)n(CCCCC(=O)NC2CCCC2)c(=O)c2ccccc21,x,96.5*,-6.4,x,4.6
CCC/C(=C1/c2ccccc2C(=O)N1c1ccccc1)c1ccc2c(c1)OCCO2,-1.1,115.1*,-3.6,0.9,4.4
CC(=O)C1=C(C)NC(SCc2cccc([N+](=O)[O-])c2)=C(C#N)C1c1ccco1 (stereo not drawn),x,143.4*,-0.1,x,2.2
SMILES,S100A4 MyoIIA,Statin myotox sup,Rtt109 HAT inh,ERAP1 HTS inh,PGC1a acetyl inh
Cc1nn(S(=O)(=O)c2ccc(C(C)C)cc2)c(C)c1S(=O)(=O)N1CCOCC1,-4.6,-1.4,54.3*,0.5,7.2
C[C@H](CO)N1C[C@H](C)[C@@H](CN(C)C(=O)NC2CCCCC2)Oc2c(NC(=O)Nc3cccc4ccccc34)cccc2C1=O,3.2,-7.5,x,1.7,2.1
CN(C)C(=O)c1cccc(-c2ccc3c(c2)[C@H]2[C@H](CCN2Cc2ccccc2F)[C@@H](CO)N3)c1,x,2.8,x,x,-0.3
O=C(CSc1cn[nH]n1)Nc1cccc(C(=O)O)c1,-4.9,21.0,81.4*,32.4*,2.1
CC(=O)N(c1ccc2oc(=O)sc2c1)S(=O)(=O)c1cccc2cccnc12,1.0,21.8,135.1*,-0.3,x
CCOC(=O)N1CCN(C(=O)CSCC(=O)Nc2nc(-c3ccc4c(c3)OCO4)cs2)CC1,x,122.0*,3.0,x,-18.5
OCCNc1cc(-n2nc(-c3ccccc3)cc2-c2ccccc2)ncn1,x,113.8*,0.1,x,-3.7
COc1ccc(OC)c(/C=C2\SC(=S)N(C(C(=O)O)c3ccccc3)C2=O)c1 (stereo not drawn),9.2,7.7,65.5*,-38.5,0.0
O=C(/C=C/c1c(F)cccc1Cl)c1ccc(F)cc1,x,128.8*,3.1,x,-13.6
O=C(Nc1ccccc1)N1CC(=O)N2[C@H](CO)[C@H](c3ccc(C#CC4CC4)cc3)[C@H]2C1,4.4,x,x,-0.8,2.6
C#CCN(C[C@@H]1[C@@H](OC(=O)NCc2ccccc2F)[C@@H](OC(=O)NCc2ccccc2F)Cn2c(=O)n(CCCCCC)c(=O)n21)S(=O)(=O)c1ccc(C)cc1,-13.4,6.9,x,4.6,4.8
CC(C)CC#Cc1ccc([C@@H]2[C@H]3CN(C(=O)Cc4cccnc4)CC(=O)N3[C@H]2CO)cc1,5.8,x,x,-0.6,9.7
c1ccc2c(c1)nc(-c1ccncc1)n2CCNc1nc(CN2CCCCC2)cs1,1.8,88.4*,7.6,0.7,5.0
COC(=O)c1cc(COC(=O)c2ccc(OC)c(S(=O)(=O)N3CCCC3)c2)oc1C,x,89.7*,6.2,x,-38.8
CCCC(=O)Nc1ccc2c(c1)C(=O)N(C)C[C@@H](OC)[C@H](C)CN(C(=O)c1ccccc1F)[C@H](C)CO2,13.1,-9.8,x,-2.4,-0.4
O=C(NCc1ccccc1)c1cc(-c2ccncc2)nc2ccc(S(=O)(=O)N3CCOCC3)cc12,0.0,-1.8,0.7,0.1,-5.5
O=C(c1cccc(-c2nnc(-c3ccccc3)o2)c1)N1CCCCCC1,x,7.8,23.1,x,10.1
CO[C@H]1CN(C)C(=O)c2cc(NC(C)=O)ccc2OC[C@@H](C)N(C(=O)C2CC2)C[C@H]1C,4.6,13.1,x,x,-6.2
O=C(O)CCS(=O)(=O)c1nc(-c2cccs2)cc(C(F)(F)F)n1,-0.4,31.1,8.8,2.7,13.5
OC(CNCC1CCCO1)COc1ccc(OCC(O)CNCC2CCCO2)cc1 (stereo not drawn),x,-7.8,-5.3,x,-5.7
CCOc1cnn(-c2cc(Oc3ccc(C)cc3)ncn2)c(=O)c1Cl,x,x,5.7,x,4.4
COc1ccc(CN(C)C[C@H]2Oc3ccc(NC(=O)Nc4ccccc4)cc3CC(=O)N([C@@H](C)CO)C[C@@H]2C)cc1,2.1,-8.0,x,-3.3,-2.8
O=C(C[C@H]1C=C[C@@H](NC(=O)c2ccncc2)[C@H](CO)O1)Nc1ccccc1,9.8,x,x,-4.1,-14.1
COc1ccc(OC)c(-c2nnc(SCC(=O)N3CCCc4ccccc43)o2)c1,x,14.5,3.9,x,4.3
Cc1ccc(S(=O)(=O)Nc2ccc3c(c2)C(=O)N([C@H](C)CO)C[C@H](C)[C@H](CN(C)Cc2ccc(C(F)(F)F)cc2)OCCCC[C@H](C)O3)cc1,5.2,x,x,1.9,28.5
